Results taken from ChEMBL document CHEMBL1142093, “In vitro activity of the oxazolidinone RWJ-416457 against linezolid-resistant and -susceptible staphylococci and enterococci” (2007).
In brackets after ≈: the same amount, converted by molar mass.

Legend:
[1] = tested on: Enterococcus faecium; test: Antimicrobial activity against Enterococcus faecium 18 with heterozygous 23S rRNA G2576U mutation; format: functional
Summary of the method: (§1)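 MIC by CLSI agar dilution. Resistant clinical enterococcal and S. aureus isolates came mostly from UK patients, a few from Brazil and Austria. Laboratory mutants were selected from clinical isolate ST/02/2121, RN4220 and hypermutable RN4220ΔmutS. Selection used serial broth passage with linezolid rising arithmetically from 0.5 to 10 μg/ml, then repeated subculture on agar with 10 μg/ml linezolid.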

[2] = tested on: Enterococcus faecium; test: Antimicrobial activity against Enterococcus faecium 16 with homozygous 23S rRNA G2576U mutation; format: functional; summary of the method: as §1
[3] = tested on: Staphylococcus aureus; test: Antimicrobial activity against Staphylococcus aureus RN4220 with 23S rRNA G2576U mutation; format: functional; summary of the method: as §1
[4] = tested on: Staphylococcus aureus; test: Antimicrobial activity against Staphylococcus aureus RN4220 with 23S rRNA G2447T mutation; format: functional; summary of the method: as §1
[5] = tested on: Enterococcus faecium; test: Antimicrobial activity against Enterococcus faecium 34 with homozygous 23S rRNA G2576U mutation; format: functional; summary of the method: as §1
[6] = tested on: Staphylococcus aureus; test: Antimicrobial activity against methicillin-resistant Staphylococcus aureus B2 with heterozygous 23S rRNA G2576U mutation; format: functional; summary of the method: as §1
[7] = tested on: Staphylococcus aureus; test: Antimicrobial activity against methicillin-resistant Staphylococcus aureus Ho 4280-0257 with heterozygous 23S rRNA G2576U mutation; format: functional; summary of the method: as §1
[8] = tested on: Staphylococcus aureus; test: Antimicrobial activity against Staphylococcus aureus ST/02/2121; format: functional; summary of the method: as §1
[9] = tested on: Staphylococcus aureus; test: Antimicrobial activity against methicillin-resistant Staphylococcus aureus Ho 4536-0367 with heterozygous 23S rRNA G2576U mutation; format: functional; summary of the method: as §1
[10] = tested on: Enterococcus faecium; test: Antimicrobial activity against Enterococcus faecium 2 L1 with homozygous 23S rRNA G2576U mutation
[11] = tested on: Enterococcus faecalis; test: Antimicrobial activity against Enterococcus faecalis 45 with heterozygous 23S rRNA G2576U mutation; format: functional; summary of the method: as §1
[12] = tested on: Staphylococcus aureus; test: Antimicrobial activity against methicillin-resistant Staphylococcus aureus Ho 4280-0258 with heterozygous 23S rRNA G2576U mutation; format: functional; summary of the method: as §1
[13] = tested on: Enterococcus faecalis; test: Antimicrobial activity against Enterococcus faecalis 9 with heterozygous 23S rRNA G2576U mutation; format: functional; summary of the method: as §1
[14] = tested on: Staphylococcus aureus; test: Antimicrobial activity against methicillin-resistant Staphylococcus aureus Ho 4536-0368 with heterozygous 23S rRNA G2576U mutation; format: functional; summary of the method: as §1
[15] = tested on: Enterococcus faecium; test: Antimicrobial activity against Enterococcus faecium 28 with heterozygous 23S rRNA G2576U mutation; format: functional; summary of the method: as §1
[16] = tested on: Staphylococcus aureus; test: Antimicrobial activity against Staphylococcus aureus RN4220 deltamutS; format: functional; summary of the method: as §1
[17] = tested on: Staphylococcus aureus; test: Antimicrobial activity against Staphylococcus aureus RN4220 deltamutS with 23S rRNA G2576U mutation; format: functional; summary of the method: as §1
[18] = tested on: Enterococcus faecium; test: Antimicrobial activity against Enterococcus faecium Ho 4418-0062 with heterozygous 23S rRNA G2576U mutation; format: functional; summary of the method: as §1
[19] = tested on: Enterococcus faecalis; test: Antimicrobial activity against Enterococcus faecalis 1 L2 with heterozygous 23S rRNA G2576U mutation; format: functional; summary of the method: as §1
[20] = tested on: Enterococcus faecium; test: Antimicrobial activity against Enterococcus faecium 3 with heterozygous 23S rRNA G2576U mutation
[21] = tested on: Enterococcus faecalis; test: Antimicrobial activity against Enterococcus faecalis 25 with heterozygous 23S rRNA G2576U mutation; format: functional; summary of the method: as §1
[22] = tested on: Staphylococcus aureus; test: Antimicrobial activity against Staphylococcus aureus ST/02/2121 with 23S rRNA T2504C mutation; format: functional; summary of the method: as §1
[23] = tested on: Staphylococcus aureus; test: Antimicrobial activity against methicillin-resistant Staphylococcus aureus Ho 4280-0256 with heterozygous 23S rRNA G2576U mutation; format: functional; summary of the method: as §1
[24] = tested on: Staphylococcus aureus; test: Antimicrobial activity against Staphylococcus aureus ST/02/2121 with 23S rRNA G2447T mutation; format: functional; summary of the method: as §1
[25] = tested on: Enterococcus faecium; test: Antimicrobial activity against Enterococcus faecium 31 with heterozygous 23S rRNA G2576U mutation; format: functional; summary of the method: as §1
[26] = tested on: Enterococcus faecalis; test: Antimicrobial activity against Enterococcus faecalis 37 with heterozygous 23S rRNA G2576U mutation; format: functional; summary of the method: as §1
[27] = tested on: Enterococcus faecium; test: Antimicrobial activity against Enterococcus faecium Ho 4136-0042; format: functional; conditions: in the assay text read “H0 4136-0043” for “Ho 4136-0042”
Summary of the method: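 MIC by CLSI agar dilution against a clinical enterococcal isolate. The isolates were either linezolid-susceptible UK clinical isolates (about 100 per group) or among 23 linezolid-resistant clinical enterococci and S. aureus, mostly from UK patients, with a few from Brazil and Austria.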

[28] = tested on: Enterococcus faecium; test: Antimicrobial activity against Enterococcus faecium 44 with heterozygous 23S rRNA G2576U mutation; format: functional; summary of the method: as §1
[29] = tested on: Staphylococcus aureus; test: Antimicrobial activity against Staphylococcus aureus RN4220 deltamutS with 23S rRNA G2576U and A2503G mutation; format: functional; summary of the method: as §1
[30] = tested on: Staphylococcus aureus; test: Antimicrobial activity against Staphylococcus aureus RN4220; format: functional; summary of the method: as §1
[31] = tested on: Staphylococcus aureus; test: Antimicrobial activity against Staphylococcus aureus RN4220 deltamutS revertant with 23S rRNA G2576U mutation; format: functional; summary of the method: as §1
[32] = tested on: Enterococcus faecalis; test: Antimicrobial activity against Enterococcus faecalis Ho 4450-0446 with heterozygous 23S rRNA G2576U mutation; format: functional; summary of the method: as §1
[33] = tested on: Enterococcus faecium; test: Antimicrobial activity against Enterococcus faecium Ho 5114-0276 with heterozygous 23S rRNA G2576U mutation; format: functional; summary of the method: as §1

Structure (SMILES) | MIC [1] [µg/mL] | MIC [2] [µg/mL] | MIC [3] [µg/mL] | MIC [4] [µg/mL] | MIC [5] [µg/mL] | MIC [6] [µg/mL] | MIC [7] [µg/mL] | MIC [9] [µg/mL] | MIC [10] [µg/mL] | MIC [11] [µg/mL] | MIC [12] [µg/mL] | MIC [13] [µg/mL] | MIC [14] [µg/mL] | MIC [15] [µg/mL] | MIC [17] [µg/mL] | MIC [18] [µg/mL] | MIC [19] [µg/mL] | MIC [20] [µg/mL] | MIC [21] [µg/mL] | MIC [22] [µg/mL] | also measured
CC(=O)NC[C@H]1CN(c2ccc(N3Cc4cn(C)nc4C3)c(F)c2)C(=O)O1 | 8 (≈ 21.4 µM) | 16 (≈ 42.9 µM) | 4 (≈ 10.7 µM) | 8 (≈ 21.4 µM) | 32 (≈ 85.7 µM) | 8 (≈ 21.4 µM) | 8 (≈ 21.4 µM) | 2 (≈ 5.36 µM) | 32 (≈ 85.7 µM) | 8 (≈ 21.4 µM) | 8 (≈ 21.4 µM) | 16 (≈ 42.9 µM) | 8 (≈ 21.4 µM) | 8 (≈ 21.4 µM) | 8 (≈ 21.4 µM) | 16 (≈ 42.9 µM) | 16 (≈ 42.9 µM) | 16 (≈ 42.9 µM) | 16 (≈ 42.9 µM) | 8 (≈ 21.4 µM) | MIC [8]: 1 µg/mL (≈ 2.68 µM); MIC [16]: 0.5 µg/mL (≈ 1.34 µM); MIC [23]: 4 µg/mL (≈ 10.7 µM); MIC [24]: 4 µg/mL (≈ 10.7 µM); MIC [25]: 8 µg/mL (≈ 21.4 µM); MIC [26]: 8 µg/mL (≈ 21.4 µM); MIC [27]: 16 µg/mL (≈ 42.9 µM); MIC [28]: 4 µg/mL (≈ 10.7 µM); MIC [29]: 8 µg/mL (≈ 21.4 µM); MIC [30]: 0.5 µg/mL (≈ 1.34 µM); MIC [31]: 8 µg/mL (≈ 21.4 µM); MIC [32]: 2 µg/mL (≈ 5.36 µM); MIC [33]: 2 µg/mL (≈ 5.36 µM)
CC(=O)NC[C@H]1CN(c2ccc(N3CCOCC3)c(F)c2)C(=O)O1 [LINEZOLID] | 32 (≈ 94.9 µM) | 64 (≈ 190 µM) | 16 (≈ 47.4 µM) | 16 (≈ 47.4 µM) | 64 (≈ 190 µM) | 32 (≈ 94.9 µM) | 32 (≈ 94.9 µM) | 8 (≈ 23.7 µM) | 64 (≈ 190 µM) | 32 (≈ 94.9 µM) | 32 (≈ 94.9 µM) | 64 (≈ 190 µM) | 32 (≈ 94.9 µM) | 16 (≈ 47.4 µM) | 16 (≈ 47.4 µM) | 32 (≈ 94.9 µM) | 32 (≈ 94.9 µM) | 64 (≈ 190 µM) | 32 (≈ 94.9 µM) | 16 (≈ 47.4 µM) | MIC [23]: 16 µg/mL (≈ 47.4 µM); MIC [24]: 16 µg/mL (≈ 47.4 µM); MIC [25]: 32 µg/mL (≈ 94.9 µM); MIC [26]: 32 µg/mL (≈ 94.9 µM); MIC [27]: 64 µg/mL (≈ 190 µM); MIC [28]: 16 µg/mL (≈ 47.4 µM); MIC [29]: 32 µg/mL (≈ 94.9 µM); MIC [31]: 16 µg/mL (≈ 47.4 µM); MIC [33]: 8 µg/mL (≈ 23.7 µM)
